# Measurements from different studies.
# Each line is one published result; the experiments were not run side by side.
# Target: Mitogen-activated protein kinase kinase kinase kinase 1 (MAP4K1, Homo sapiens, UniProt Q92918)
SMILES,effect on,mode,technique,tested at,measurement,value
Cc1ccc(C(=O)Nc2ccc(CN3CCN(C)CC3)c(C(F)(F)F)c2)cc1C#Cc1cnc2cccnn12,enzyme activity,inhibitor,,23.5 nM,remaining activity,8.5%
CC(C)(O)[C@H]1CC[C@H](Nc2ccc3ncc(-c4cccc(C(F)(F)F)c4)n3n2)CC1,enzyme activity,inhibitor,,1 µM,remaining activity,79.6%
CN1CC(Oc2cnc(C#N)cc2-c2ccn3nc(NC(=O)C4CC4)cc3c2)C1,enzyme activity,inhibitor,,1 µM,inhibition,4%
CC(=O)N1CCC(c2ccc(C(=O)NC(=N)N)cc2C(F)(F)F)CC1,cell-free assay,,competition with immobilised ligand,1 µM,remaining binding,100%
Nc1ncnc2occ(-c3ccc(NC(=O)Nc4cc(C(F)(F)F)ccc4F)cc3)c12,cell-free assay,inhibitor,,20 µM,remaining signal,0.7%
Cc1ccc(C(=O)NCc2ccsc2)cc1C#Cc1cn(C(C)C)c2ncnc(N)c12,enzyme activity,inhibitor,,1 µM,activity vs control,85%
COc1cc(Cl)c(C(=O)N[C@@H](CN[C@H]2CC[C@@H](N)CC2)Cc2ccc(C#N)cc2)cc1-c1ccc(CN[C@H](C)c2ccc(C)cc2)o1,enzyme activity,inhibitor,,1 µM,remaining activity,96%
O=C(Nc1cnn(-c2csc(C(=O)NC3COC3)c2)c1)Nc1ccccc1Cl,enzyme activity,inhibitor,,5 µM,remaining activity,132%
CC/C(=N\NC(=O)NCc1cccc(O)c1)c1ccc(O)c(C)c1O,enzyme activity,inhibitor,,0.1 µM,inhibition,17.1%
CCS(=O)(=O)c1cc2cc(C[C@](O)(CC(C)(C)c3ccc(F)cc3C(N)=O)C(F)(F)F)[nH]c2cn1,cell-free assay,,competition with immobilised ligand,1 µM,remaining binding,100%
Cc1sc(C(=O)NC2COC2)cc1-n1cc(NC(=O)Nc2c(F)cccc2Cl)cn1,enzyme activity,inhibitor,,10 µM,remaining activity,99.2%
COc1cc2nccc(Oc3ccc(NC(=O)c4c5n(n(-c6ccc(F)cc6)c4=O)CCCC5)cc3)c2cc1OC,enzyme activity,inhibitor,,0.1 µM,inhibition,11%
